Hits are enriched below; roughly 9.4% of the tested compounds scored in any of these assays.
Mdm2-MdmX inh: inhibitors of human Mdm2/MdmX interaction. O15151+Q00987. SaOS-2 split-luciferase Mdm2/MdmX complementation, luminescence. inhibition, % at 8 µM. 330,000 tested, 3% active;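 active = inhibition of at least 50% at 8 µM in the primary screen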
Beta cell apopt: blocks beta cell apoptosis; INS-1E cytokine-induced death, ATP luminescence, 48 h; percent of positive-control rescue, neutral wells zero; protection from apoptosis, % (no concentration beside the values); 300,000 tested, 0.8% active;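 active = Every replicate reaches about 75%, or at least half do and their mean reaches it too, limit read from the data; inconclusive = At least half of replicates reach the limit but their mean does not; inactive = Under half of replicates reach the limit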;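 note: higher means more ATP so stronger rescue from cytokine killing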
CSC inhib: cancer stem cell inhibition; cancer stem cell-like cells viability, luminescence; inhibition, % at 7.5 µM; 300,000 tested, 1.1% active; AID 2717; in the data active = inhibition above about 75%; inconclusive = no clear call, values can overlap the other calls; tested in HMLE shEcad cells
SKKanGAS inh: blocks kanamycin growth of S. pyogenes SKKanGAS strain; BacTiter-Glo, 6 h; inhibition, % at 7.5 µM; 300,000 tested, 1.3% active;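 active = mean replicate score, as percent of positive control median, at least 50; inconclusive = mean below 50 but one replicate at or above 50; inactive = mean and every replicate below 50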;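 note: strain carries kanamycin resistance gene driven by streptokinase promoter and grows in 40 µg/ml kanamycin; loss of luminescence reflects streptokinase promoter inhibition or plain growth inhibition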
T cruzi inh: blocks replication of Trypanosoma cruzi. T. cruzi beta-gal in NIH3T3, luminescence, 90 h. inhibition, % (no concentration beside the values). 300,000 tested, 1.4% active;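 active = mean inhibition across valid replicates above about 55%, limit read from the data; inconclusive = mean below that limit but half or more replicates reach it; inactive = mean below it, under half of replicates reach it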;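 note: signal also drops with host cell toxicity which is not excluded here; higher percent means less beta-gal luminescence so fewer parasites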
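Read-out: Parasite load inhibition, % | Test system: Mouse NIH/3T3 fibroblasts infected with β-gal-expressing T. cruzi Tulahuen C4 | Amount: 5,000 cells/well | Medium: DMEM, 2% fetal bovine serum | Signal: GalScreen β-gal luminescence, detergent lysis, 60 min | Timing: 3 h attach, ≥90 h co-culture | Also added: Tulahuen C4 trypomastigotes, 5000/well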
Lmaj promast: reduces viability of Leishmania major promastigotes. resazurin fluorescence viability. inhibition, % at 10 µM. 200,000 tested, 9% active; in the data active = inhibition above about 50%;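 note: promastigotes grown with compound for 44 hours at 28 °C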
Large screens that a line does not name were inactive.

O=C(NNC(=O)c1ccccc1O)c1ccc(Cl)c(S(=O)(=O)N2CCc3ccccc32)c1	Beta cell apopt 83 (no result: Lmaj promast)
CCC(C)NC(=O)C1CCCN1S(=O)(=O)c1ccc(Cl)cc1 (stereo not given)	none
O=C(CC(NC(=O)c1ccccc1Cl)c1ccccc1)Nc1ccc2c(c1)OCO2 (stereo not given)	Lmaj promast 100.2 (no result: SKKanGAS inh)
COc1ccc(OC)c(NC(=O)CCC(=O)N(Cc2ccc(OC)c(OC)c2)c2nccs2)c1	none
COc1cccc(C(=O)NNC(=O)C(=O)Nc2cccc3ccccc23)c1	none (no result: CSC inhib, Lmaj promast)
N#C/C(=C\c1c[nH]c2ccccc12)C(=O)Nc1ncc(Cc2ccc(Cl)cc2Cl)s1	T cruzi inh inconclusive
COc1ccccc1NC(=O)/C=C1\NC(=O)CS1	Lmaj promast 88.4
Cc1cccc(C)c1NC(=O)CSc1nnc(-c2ccco2)c(-c2ccco2)n1	Lmaj promast 83
Cc1nn(C(C)C)c(C)c1CN1CCN(Cc2ccsc2)C(CCO)C1 (stereo not given)	none
Cc1ccc(C)c(S(=O)(=O)c2c(N)n(/N=C/c3ccco3)c3nc4ccccc4nc23)c1	Lmaj promast 94 (no result: Beta cell apopt, CSC inhib)
O=C(/C=C/c1ccccc1)NC(=S)NNC(=O)c1cnccn1	Beta cell apopt 78, CSC inhib 87, SKKanGAS inh 64 (no result: Lmaj promast)
CN(Cc1ccccc1)C(=O)C1CCN(S(=O)(=O)c2ccc3nc4c(c(C(=O)O)c3c2)CCCC4)CC1	none (no result: Lmaj promast)
Cc1ccc(Cl)cc1N1CCN(C(=O)c2ccc(CN3CCOCC3)cc2)CC1	T cruzi inh 56
CCOC(=O)c1sc2nc(Cc3ccc(Cl)cc3)[nH]c(=S)c2c1C	SKKanGAS inh 58
CC1(c2ccc3ccccc3c2)NC(=O)N(CC(=O)Nc2ncccc2O)C1=O (stereo not given)	none (no result: SKKanGAS inh, T cruzi inh, Lmaj promast)
O=C(Nc1nnc(-c2ccc(Cl)s2)o1)C1CC1	Lmaj promast 61
Cc1ccccc1CN1C(=O)c2ccccc2Sc2ccc(C(=O)NCCN3CCOCC3)cc21	none (no result: Lmaj promast)
CC(C)CNC(=O)c1cccc(NC(=O)C(C)C)c1	none
CCN1CCN(C(c2cccc(OC)c2OC)c2nnnn2Cc2ccco2)CC1 (stereo not given)	none
CC(=O)N(C(C)=O)c1ncnc2c1c(-c1ccc(Cl)cc1)nn2C(C)(C)C	T cruzi inh 61
NS(=O)(=O)c1ccc(CCNC(=O)CC(NC(=O)c2ccccc2Cl)c2ccccc2)cc1 (stereo not given)	none (no result: Lmaj promast)
COc1ccc(-c2noc(CSc3nnc(CCc4ccccc4)n3-c3ccccc3)n2)cc1OC	Lmaj promast 72 (no result: Beta cell apopt)
CC(=O)Nc1nnc(SCC(=O)c2ccc3c(c2)Cc2ccccc2-3)s1	none
CN(C(=O)COC(=O)c1cnc(Cl)c(Cl)c1)C1CCCCC1	none (no result: SKKanGAS inh, T cruzi inh, Lmaj promast)
COc1ccc(N(C(=O)C2COc3ccccc3O2)C(C(=O)NC2CCCCC2)c2ccccc2)cc1OC (stereo not given)	Lmaj promast 99
CCOC(=O)CNCCC(=O)c1ccc(Br)cc1	Lmaj promast 63
CSc1cccc(NC(=S)NC(=O)CCc2ccccc2)c1	SKKanGAS inh 60 (no result: Lmaj promast)
N#Cc1ccc(-c2ccc(OCC(=O)NCC(=O)Nc3ccc(F)c(F)c3F)cc2)cc1	Lmaj promast 58
CCOC(=O)/C(C#N)=C1\Nc2ccccc2N=C1N(CC(C)C)CC(C)C	CSC inhib inconclusive, Lmaj promast 81
COCCn1nnnc1C(c1ccc(OC)c(OC)c1)N1CCN(c2nc3ccccc3s2)CC1 (stereo not given)	Lmaj promast 83.1
O=C(CSc1ccc(Cl)cc1)NC1CCCC1	none
Cc1ccc(C2=Nc3ccc(Br)cc3C(c3ccncc3)=NN2)cc1	T cruzi inh inconclusive, Lmaj promast 85
Cn1c(=O)c(=O)n(C)c2cc(S(=O)(=O)Nc3ccc4c(c3)OCCO4)ccc21	Lmaj promast 64
O=C1C(Cl)=C(N2CCCCCC2)C(=O)N1c1ccc(Cl)cc1	none (no result: Lmaj promast)
COc1cc(/C=C/C(=O)O)ccc1O	none (no result: Beta cell apopt, Lmaj promast)
CN(CCO)c1c2c(nc3cc(-c4cccc(F)c4)nn13)CCCC2	none
c1ccc(OCCN2C3=NCCN3c3ccccc32)cc1	Lmaj promast 101
CC(=O)Nc1ccc(S(=O)(=O)N2CCSC2c2ccco2)cc1 (stereo not given)	none
COc1ccc(OC)c(NC(=O)C2CC2c2ccccc2)c1 (stereo not given)	none (no result: Lmaj promast)
N#Cc1ccc(-c2csc(NNC(=O)c3ccccc3)n2)cc1	Beta cell apopt 79 (no result: T cruzi inh)
CCCc1cc(=O)[nH]c(SCC(=O)N2CC3(C)CC2CC(C)(C)C3)n1 (stereo not given)	none (no result: SKKanGAS inh, T cruzi inh, Lmaj promast)
CCCOc1ccc(C(=O)NNC(=S)NC(=O)c2ccccc2[N+](=O)[O-])cc1	SKKanGAS inh 78 (no result: Lmaj promast)
Cc1[nH]c2ccc3ncccc3c2c1C	Lmaj promast 56
COc1ccc(C(=O)NNC(=O)C(NC(=O)c2ccccc2NC(=O)c2ccco2)C(C)C)cc1 (stereo not given)	Lmaj promast 67
CCOC(=O)c1c(NC(=O)CSc2nc3cccnc3n2C)sc(C(C)=O)c1C	none (no result: CSC inhib)
O=C(NCC(c1cccnc1)N1CCN(c2ccccc2)CC1)c1ccc2c(c1)OCO2 (stereo not given)	Lmaj promast 88
Cc1ccc(NC(=O)C(C)SCc2nc3sc(C)c(C)c3c(=O)[nH]2)nc1 (stereo not given)	none (no result: Lmaj promast)
Cc1nc2c(c3c1[nH]c1ccccc13)C(=O)CC(C)(C)C2	Lmaj promast 64
CCN(C(=O)c1cn(C)c(=O)c2ccccc12)c1ccccc1F	none (no result: Lmaj promast)
Cc1ccc2c(c1)C(=O)C(=O)N2CC(=O)OC(C)C	none
N#C/C(=C\c1ccc(Cl)cc1)c1nc2ncccc2[nH]1	Lmaj promast 79
COC(=O)N/N=C(\C)c1ccc(OC(F)F)cc1	none
COc1cc(C)ccc1OCCOCCOc1ccc(C)cc1[N+](=O)[O-]	none
COc1cc(NC2c3ccccc3C(=O)N2c2ccc(C)cn2)cc(OC)c1OC (stereo not given)	none
CS(=O)(=O)N1CCc2cc(-c3csc(NC(=O)Cc4cccs4)n3)ccc21	T cruzi inh 60
Cc1ccc(NS(=O)(=O)c2ccc3c(c2)oc(=O)n3C)cc1C	none (no result: Beta cell apopt, Lmaj promast)
CSCCC(NC(=O)c1ccccc1Br)C(=O)NNC(=O)c1cc(C)oc1C (stereo not given)	none (no result: SKKanGAS inh, T cruzi inh, Lmaj promast)
COc1ccc(C(=O)NC2CCN(CC(=O)Nc3c(C)cccc3C)CC2)cc1OC	none (no result: Beta cell apopt, Lmaj promast)
